Assays:
[1] = target: LIM domain kinase 1 (Homo sapiens) (UniProt P53667); assay: Inhibition of LIMK1 at 0.1 uM; values are per cent of control
[2] = target: Hepatocyte growth factor receptor (Homo sapiens) (UniProt P08581); assay: Inhibition of Met at 1 uM
In short: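 Single-point screen within a 108-kinase selectivity panel. Each kinase was tested with inhibitor at 0.1 and 1.0 micromolar, and activity was recorded as percent inhibition.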

[3] = target: Proto-oncogene tyrosine-protein kinase receptor Ret (Homo sapiens) (UniProt P07949); assay: Inhibition of Ret at 1 uM; values are per cent of control
Chain of Proto-oncogene tyrosine-protein kinase receptor Ret (Homo sapiens) (P07949 whole entry): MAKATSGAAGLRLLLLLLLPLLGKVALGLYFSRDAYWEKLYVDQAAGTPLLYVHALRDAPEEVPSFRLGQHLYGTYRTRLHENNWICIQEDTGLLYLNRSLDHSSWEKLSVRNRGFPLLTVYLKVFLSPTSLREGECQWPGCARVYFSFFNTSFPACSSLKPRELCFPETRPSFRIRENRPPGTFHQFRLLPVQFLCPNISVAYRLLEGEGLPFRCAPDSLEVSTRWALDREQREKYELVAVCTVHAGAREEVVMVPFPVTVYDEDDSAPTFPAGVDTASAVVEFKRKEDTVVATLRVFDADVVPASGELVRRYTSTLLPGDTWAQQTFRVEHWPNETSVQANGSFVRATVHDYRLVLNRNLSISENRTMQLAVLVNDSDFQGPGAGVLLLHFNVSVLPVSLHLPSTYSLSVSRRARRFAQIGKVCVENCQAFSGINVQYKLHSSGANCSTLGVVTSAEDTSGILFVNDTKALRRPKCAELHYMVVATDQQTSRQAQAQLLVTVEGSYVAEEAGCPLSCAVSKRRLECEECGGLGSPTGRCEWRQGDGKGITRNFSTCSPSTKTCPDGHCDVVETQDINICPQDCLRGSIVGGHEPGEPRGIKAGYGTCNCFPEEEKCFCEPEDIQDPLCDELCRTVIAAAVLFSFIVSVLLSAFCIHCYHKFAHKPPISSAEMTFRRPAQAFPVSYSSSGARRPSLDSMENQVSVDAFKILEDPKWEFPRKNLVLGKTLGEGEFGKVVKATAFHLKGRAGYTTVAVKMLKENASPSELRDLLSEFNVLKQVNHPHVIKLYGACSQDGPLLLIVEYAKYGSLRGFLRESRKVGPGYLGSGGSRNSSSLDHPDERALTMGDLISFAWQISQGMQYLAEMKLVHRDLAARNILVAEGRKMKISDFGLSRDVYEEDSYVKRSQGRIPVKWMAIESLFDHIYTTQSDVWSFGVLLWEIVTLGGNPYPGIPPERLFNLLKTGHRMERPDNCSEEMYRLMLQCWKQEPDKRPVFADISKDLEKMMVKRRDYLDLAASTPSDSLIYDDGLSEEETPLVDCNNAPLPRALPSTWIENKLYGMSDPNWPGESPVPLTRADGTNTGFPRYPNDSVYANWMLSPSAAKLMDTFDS

[4] = target: Glycogen synthase kinase-3 beta (Homo sapiens) (UniProt P49841); assay: Inhibition of GSK3-beta at 1 uM; values are per cent of control
Chain of Glycogen synthase kinase-3 beta (Homo sapiens) (P49841 whole entry, looked up): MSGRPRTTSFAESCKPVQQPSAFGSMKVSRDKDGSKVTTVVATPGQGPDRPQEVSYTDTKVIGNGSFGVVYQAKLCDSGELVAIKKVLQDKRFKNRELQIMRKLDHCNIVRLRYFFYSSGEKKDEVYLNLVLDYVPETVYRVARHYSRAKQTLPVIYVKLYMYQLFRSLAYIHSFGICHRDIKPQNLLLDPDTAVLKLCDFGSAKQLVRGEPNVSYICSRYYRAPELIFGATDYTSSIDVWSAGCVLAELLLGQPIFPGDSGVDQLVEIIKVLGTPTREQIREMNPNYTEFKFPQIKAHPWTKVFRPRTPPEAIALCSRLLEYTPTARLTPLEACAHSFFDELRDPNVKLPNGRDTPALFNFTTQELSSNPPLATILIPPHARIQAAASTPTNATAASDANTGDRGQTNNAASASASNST

[5] = target: Tyrosine-protein kinase Fer (Homo sapiens) (UniProt P16591); assay: Inhibition of Fer at 1 uM; values are per cent of control
[6] = target: Mast/stem cell growth factor receptor Kit (Homo sapiens) (UniProt P10721); assay: Inhibition of c-Kit at 0.1 uM; values are per cent of control
Chain of Mast/stem cell growth factor receptor Kit (Homo sapiens) (P10721 whole entry): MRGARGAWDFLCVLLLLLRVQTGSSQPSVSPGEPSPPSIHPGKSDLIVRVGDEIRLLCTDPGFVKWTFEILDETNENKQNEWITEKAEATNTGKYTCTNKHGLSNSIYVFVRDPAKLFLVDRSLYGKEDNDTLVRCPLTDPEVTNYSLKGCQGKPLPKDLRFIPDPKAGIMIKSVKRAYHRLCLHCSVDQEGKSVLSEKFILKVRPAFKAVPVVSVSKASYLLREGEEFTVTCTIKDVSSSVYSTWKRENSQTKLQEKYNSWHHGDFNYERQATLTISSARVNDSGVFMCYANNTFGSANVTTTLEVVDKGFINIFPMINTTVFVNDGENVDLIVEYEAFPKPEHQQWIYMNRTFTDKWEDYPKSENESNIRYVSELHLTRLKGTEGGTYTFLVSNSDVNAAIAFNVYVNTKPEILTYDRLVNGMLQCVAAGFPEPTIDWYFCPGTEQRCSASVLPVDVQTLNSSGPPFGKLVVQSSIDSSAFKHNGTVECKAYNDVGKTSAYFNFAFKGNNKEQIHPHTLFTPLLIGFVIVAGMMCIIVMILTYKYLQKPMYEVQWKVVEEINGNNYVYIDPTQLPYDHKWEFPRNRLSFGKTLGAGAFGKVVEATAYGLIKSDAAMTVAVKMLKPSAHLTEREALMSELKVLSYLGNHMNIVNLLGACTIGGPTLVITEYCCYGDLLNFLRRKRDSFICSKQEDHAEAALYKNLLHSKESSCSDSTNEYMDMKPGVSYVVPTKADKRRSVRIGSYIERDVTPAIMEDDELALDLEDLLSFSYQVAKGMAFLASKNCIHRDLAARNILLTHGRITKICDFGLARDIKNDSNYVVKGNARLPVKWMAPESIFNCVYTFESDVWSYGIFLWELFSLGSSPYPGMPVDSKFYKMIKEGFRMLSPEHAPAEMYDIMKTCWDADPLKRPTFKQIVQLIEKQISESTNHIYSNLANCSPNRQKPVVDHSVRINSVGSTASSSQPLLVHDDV

[7] = Inhibition of ROCK1 at 0.1 uM; values are per cent of control
[8] = target: T1, Calcium/calmodulin-dependent protein kinase type IV (Homo sapiens) (UniProt Q16566); assay: Inhibition of CaMK4 at 0.1 uM; values are per cent of control
T1 sequence (whole entry): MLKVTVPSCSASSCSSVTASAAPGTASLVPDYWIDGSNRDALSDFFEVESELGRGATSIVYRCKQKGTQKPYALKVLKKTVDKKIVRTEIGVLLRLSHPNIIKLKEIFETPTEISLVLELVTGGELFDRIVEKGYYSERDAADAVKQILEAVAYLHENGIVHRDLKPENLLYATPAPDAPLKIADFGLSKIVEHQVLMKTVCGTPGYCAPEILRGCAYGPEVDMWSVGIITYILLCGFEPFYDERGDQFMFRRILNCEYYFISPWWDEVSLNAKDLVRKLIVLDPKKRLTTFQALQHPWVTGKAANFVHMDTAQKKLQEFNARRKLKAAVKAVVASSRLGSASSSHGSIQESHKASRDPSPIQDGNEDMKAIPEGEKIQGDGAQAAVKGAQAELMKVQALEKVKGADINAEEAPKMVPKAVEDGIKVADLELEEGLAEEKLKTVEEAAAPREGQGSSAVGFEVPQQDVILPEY

[9] = target: High affinity nerve growth factor receptor (Homo sapiens) (UniProt P04629); assay: Inhibition of TrkA at 1 uM; values are per cent of control
[10] = target: Ephrin type-A receptor 4 (Homo sapiens) (UniProt P54764); assay: Inhibition of EphA4 at 1 uM; values are per cent of control
Chain of Ephrin type-A receptor 4 (Homo sapiens) (P54764 whole entry): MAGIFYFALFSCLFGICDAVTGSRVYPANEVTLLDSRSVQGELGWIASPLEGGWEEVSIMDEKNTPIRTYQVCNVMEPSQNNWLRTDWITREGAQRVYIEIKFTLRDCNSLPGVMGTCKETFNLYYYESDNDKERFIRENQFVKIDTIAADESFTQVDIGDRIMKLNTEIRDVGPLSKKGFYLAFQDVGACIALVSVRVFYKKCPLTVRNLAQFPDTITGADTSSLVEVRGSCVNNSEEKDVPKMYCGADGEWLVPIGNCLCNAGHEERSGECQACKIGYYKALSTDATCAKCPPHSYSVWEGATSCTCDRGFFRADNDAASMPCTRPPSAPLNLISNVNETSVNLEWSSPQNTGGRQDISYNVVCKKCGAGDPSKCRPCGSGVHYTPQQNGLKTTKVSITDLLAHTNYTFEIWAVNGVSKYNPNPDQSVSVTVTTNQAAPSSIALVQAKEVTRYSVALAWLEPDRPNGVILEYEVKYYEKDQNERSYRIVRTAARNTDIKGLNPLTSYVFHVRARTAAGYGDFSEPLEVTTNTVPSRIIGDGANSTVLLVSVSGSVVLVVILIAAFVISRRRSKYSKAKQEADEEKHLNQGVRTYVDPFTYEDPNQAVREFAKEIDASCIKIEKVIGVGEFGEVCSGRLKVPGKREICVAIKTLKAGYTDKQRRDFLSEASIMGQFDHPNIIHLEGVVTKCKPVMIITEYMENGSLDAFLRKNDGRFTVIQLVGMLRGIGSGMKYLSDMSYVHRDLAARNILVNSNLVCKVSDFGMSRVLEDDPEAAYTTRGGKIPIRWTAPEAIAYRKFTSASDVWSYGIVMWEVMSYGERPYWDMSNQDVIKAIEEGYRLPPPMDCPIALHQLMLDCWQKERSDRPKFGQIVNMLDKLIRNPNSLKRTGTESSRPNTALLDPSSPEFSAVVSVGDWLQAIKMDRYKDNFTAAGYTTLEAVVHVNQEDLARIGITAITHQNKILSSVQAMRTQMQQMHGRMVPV

[11] = target: Myosin light chain kinase, smooth muscle (Homo sapiens) (UniProt Q15746); assay: Inhibition of MLCK at 1 uM; values are per cent of control
[12] = target: Calcium/calmodulin-dependent protein kinase type 1 (Homo sapiens) (UniProt Q14012); assay: Inhibition of CaMK1 at 0.1 uM; values are per cent of control
Chain of Calcium/calmodulin-dependent protein kinase type 1 (Homo sapiens) (Q14012 whole entry, looked up): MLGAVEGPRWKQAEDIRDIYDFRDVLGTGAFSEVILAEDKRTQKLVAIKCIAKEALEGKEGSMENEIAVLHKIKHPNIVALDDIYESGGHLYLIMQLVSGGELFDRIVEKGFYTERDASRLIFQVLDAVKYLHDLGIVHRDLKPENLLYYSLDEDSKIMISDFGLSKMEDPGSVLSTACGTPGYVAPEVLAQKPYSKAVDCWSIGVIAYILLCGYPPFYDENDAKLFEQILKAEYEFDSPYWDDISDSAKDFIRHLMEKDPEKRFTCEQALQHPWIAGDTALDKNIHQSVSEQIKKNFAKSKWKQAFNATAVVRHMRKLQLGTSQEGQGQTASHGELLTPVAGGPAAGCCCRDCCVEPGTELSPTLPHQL

[13] = target: T2, Serine/threonine-protein kinase Chk1 (Homo sapiens) (UniProt O14757); assay: Inhibition of CHK1 at 0.1 uM; values are per cent of control
T2 sequence (whole entry): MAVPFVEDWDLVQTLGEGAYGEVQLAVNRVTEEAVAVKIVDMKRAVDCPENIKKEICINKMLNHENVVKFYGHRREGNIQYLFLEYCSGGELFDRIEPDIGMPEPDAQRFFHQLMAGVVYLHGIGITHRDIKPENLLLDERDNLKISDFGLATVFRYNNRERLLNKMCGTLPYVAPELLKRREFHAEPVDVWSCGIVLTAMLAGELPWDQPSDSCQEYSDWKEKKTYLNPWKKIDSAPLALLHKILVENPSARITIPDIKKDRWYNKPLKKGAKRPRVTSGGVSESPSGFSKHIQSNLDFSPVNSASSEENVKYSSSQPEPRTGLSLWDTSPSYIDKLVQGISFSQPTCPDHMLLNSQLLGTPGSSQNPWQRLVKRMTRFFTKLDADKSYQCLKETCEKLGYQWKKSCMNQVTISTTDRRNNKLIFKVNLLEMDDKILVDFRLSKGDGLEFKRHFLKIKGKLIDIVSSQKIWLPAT

[14] = target: Tyrosine-protein kinase JAK2 (Homo sapiens) (UniProt O60674); assay: Inhibition of JAK2 at 1 uM; values are per cent of control
Chain of Tyrosine-protein kinase JAK2 (Homo sapiens) (O60674 whole entry): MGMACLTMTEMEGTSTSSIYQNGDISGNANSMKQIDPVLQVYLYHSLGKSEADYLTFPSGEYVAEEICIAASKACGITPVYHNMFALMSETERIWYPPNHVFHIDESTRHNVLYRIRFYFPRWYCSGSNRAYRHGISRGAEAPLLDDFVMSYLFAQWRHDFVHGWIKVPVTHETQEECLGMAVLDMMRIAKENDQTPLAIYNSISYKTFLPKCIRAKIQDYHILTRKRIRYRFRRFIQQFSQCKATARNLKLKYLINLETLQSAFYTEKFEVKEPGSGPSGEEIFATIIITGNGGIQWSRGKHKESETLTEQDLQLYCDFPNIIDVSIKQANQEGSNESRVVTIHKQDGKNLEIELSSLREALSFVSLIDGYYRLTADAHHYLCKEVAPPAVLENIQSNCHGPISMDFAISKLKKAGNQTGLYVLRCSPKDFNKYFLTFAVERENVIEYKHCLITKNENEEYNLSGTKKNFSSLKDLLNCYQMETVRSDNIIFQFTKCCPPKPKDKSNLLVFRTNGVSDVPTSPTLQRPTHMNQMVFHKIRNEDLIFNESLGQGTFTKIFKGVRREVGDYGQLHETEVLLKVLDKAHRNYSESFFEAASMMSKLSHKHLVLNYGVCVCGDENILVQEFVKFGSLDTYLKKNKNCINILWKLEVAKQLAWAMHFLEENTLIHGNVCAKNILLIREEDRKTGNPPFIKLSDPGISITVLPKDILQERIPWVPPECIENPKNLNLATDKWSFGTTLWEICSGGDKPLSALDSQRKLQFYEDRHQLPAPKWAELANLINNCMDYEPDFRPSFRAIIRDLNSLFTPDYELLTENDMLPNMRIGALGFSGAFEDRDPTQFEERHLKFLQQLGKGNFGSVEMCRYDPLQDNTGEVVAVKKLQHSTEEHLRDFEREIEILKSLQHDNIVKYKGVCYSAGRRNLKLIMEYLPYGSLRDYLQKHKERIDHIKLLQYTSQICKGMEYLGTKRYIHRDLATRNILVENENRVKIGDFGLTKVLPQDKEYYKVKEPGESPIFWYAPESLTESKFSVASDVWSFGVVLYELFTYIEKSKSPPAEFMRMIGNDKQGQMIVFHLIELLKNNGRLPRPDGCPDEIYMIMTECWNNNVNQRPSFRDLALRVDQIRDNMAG

[15] = Inhibition of MAPK2 at 1 uM; conditions: values are per cent of control
[16] = target: T3, Inhibitor of nuclear factor kappa-B kinase subunit beta (Homo sapiens) (UniProt O14920); assay: Inhibition of IKK-beta at 0.1 uM; values are per cent of control
T3 sequence (whole entry): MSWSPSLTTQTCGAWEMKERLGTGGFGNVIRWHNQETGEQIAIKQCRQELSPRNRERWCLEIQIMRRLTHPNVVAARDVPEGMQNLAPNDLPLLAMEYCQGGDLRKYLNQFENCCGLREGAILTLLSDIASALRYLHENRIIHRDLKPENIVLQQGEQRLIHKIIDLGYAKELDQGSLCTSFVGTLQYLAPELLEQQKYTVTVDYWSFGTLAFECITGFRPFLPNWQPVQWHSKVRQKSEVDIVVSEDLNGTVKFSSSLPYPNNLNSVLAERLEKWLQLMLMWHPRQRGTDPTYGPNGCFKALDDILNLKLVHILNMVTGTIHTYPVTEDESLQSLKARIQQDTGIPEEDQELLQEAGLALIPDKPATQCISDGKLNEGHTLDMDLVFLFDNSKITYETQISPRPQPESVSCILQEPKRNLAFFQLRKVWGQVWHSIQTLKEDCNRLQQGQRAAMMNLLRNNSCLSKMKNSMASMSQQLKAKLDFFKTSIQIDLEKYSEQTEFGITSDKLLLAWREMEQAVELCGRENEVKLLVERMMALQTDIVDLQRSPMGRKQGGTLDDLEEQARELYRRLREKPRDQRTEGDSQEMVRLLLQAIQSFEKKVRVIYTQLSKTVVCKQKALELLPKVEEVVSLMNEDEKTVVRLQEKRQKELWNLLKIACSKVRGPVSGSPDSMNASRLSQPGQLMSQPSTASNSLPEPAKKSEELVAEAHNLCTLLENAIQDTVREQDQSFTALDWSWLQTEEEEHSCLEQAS

Cc1ccc2cc(-c3n[nH]c4ccc(NC5CCN(Cc6ccccc6)CC5)cc34)[nH]c2c1
residual activity [1]: 98%
inhibition [2]: 28%
residual activity [3]: -2%
residual activity [4]: 95%
residual activity [5]: 3%
residual activity [6]: 143%
residual activity [7]: 92%
residual activity [8]: 109%
residual activity [9]: 2%
residual activity [10]: 68%
residual activity [11]: 63%
residual activity [12]: 89%
residual activity [13]: 90%
residual activity [14]: 2%
residual activity [15]: 84%
residual activity [16]: 103%

Cc1ccc2cc(-c3n[nH]c4ccc(NC5CCNC5)cc34)[nH]c2c1 (configuration not stated)
residual activity [1]: 37%
inhibition [2]: 6%
residual activity [3]: 3%
residual activity [4]: 69%
residual activity [5]: 2%
residual activity [6]: 92%
residual activity [7]: 47%
residual activity [8]: 74%
residual activity [9]: 0%
residual activity [10]: 72%
residual activity [11]: 44%
residual activity [12]: 36%
residual activity [13]: 18%
residual activity [14]: 0%
residual activity [15]: 64%
residual activity [16]: 99%
